# Assay results from different studies.
# Cell line: Jurkat
# Effect on: cell growth or viability
SMILES,technique,time,endpoint,value
N#CCCC1=CC2C=CC=CC1C2C1CCCCC1=O (centres unmarked),flow cytometry,,IC50,0.075 µM
CCCCCCCCCCCCNC(=O)NCCCC[C@H](NS(C)(=O)=O)C(=O)N[C@H](C)C(=O)N[C@@H](CCCNC(=N)N)C(N)=O,MTT,72 h,EC50,25.4 to 40.8 µM
Cc1cc(=O)n(C)c2cc(N3C(=O)CC[C@H](NS(=O)(=O)CC(C)C)[C@H]3c3ccc(Cl)cc3)ccc12,,7 days,EC50,10.5 µM
O=C1CCCCC1C1C2C=CC=CC1C(CCN1C(=O)c3ccccc3C1=O)=C2 (centres unmarked),flow cytometry,,IC50,0.026 µM
CCn1cc(-c2cccc(C(F)(F)F)c2)c2sc(C(=N)NC3CCS(=O)(=O)CC3)cc2c1=O,,7 days,EC50,3.64 µM
CCOC(=O)CCC1=CC2C=CC=CC1C2C1CCCCC1=O (centres unmarked),flow cytometry,,IC50,0.048 µM
C[C@H](O)C(=O)CCCCCCC(=O)Nc1cccc(-c2cn(-c3ccccc3)nn2)c1,thymidine uptake,,IC50,2.84 µM
Cc1cc2c(cc1N1C(=O)c3cccc4c(CCCO)ccc(c34)C1=O)n(C)c(=O)n2C (racemic),resazurin,,GI50,3.9 µM
CCCCCCCCCCCCNC(=S)NCCCC[C@H](NS(C)(=O)=O)C(=O)N[C@H](C)C(=O)N[C@@H](CCCNC(=N)N)C(=O)N1CCOCC1,MTT,72 h,EC50,35.5 to 64.4 µM
O=C(/C=C/C=C/c1ccc2c(c1)OCO2)N1CCCCC1,MTT,48 h,IC50,> 50 µg/mL
CCCON(Cc1ccc(C(=O)NO)cc1)C(=O)Nc1ccc(N(C)C)cc1,ATP luminescence,72 h,IC50,5.22 µM
